Data taken from article PMC8343189 (Acta Pharmaceutica Sinica. B, 2020).

Experiments:
[1] = system: MDCK cells; test: MDCK cells permeability; type: in vitro ADME, canine; details: oral bioavailability prediction from MDCK permeability
Procedure, shortened: (§1)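 Transwell with a resistance-stable MDCK monolayer; compound added to the upper chamber, HBSS in the lower chamber. Incubated 120 min at 37 °C, 5% CO2. Lower-chamber concentration measured by LC−MS. Papp derived from amount transported per time, membrane area and initial upper-chamber concentration. Mean ± SD, n = 3.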

[2] = MDCK cells permeability; type: in vitro ADME, canine; details: dog, MDCK
Procedure, shortened: as §1

[3] = system: intracellular Ca^2+ concentration; test: Intracellular Ca^2+ fluorescence; type: cell-based; details: 30 μmol/L compound, 200 μmol/L ATP, Cal520, control 2.3 folds
[4] = target: T1, ANO1 (Homo sapiens, UniProt Q5XXA6, DEL476-501); test: ANO1 whole-cell patch clamp in ANO1-overexpressing FRT cells; type: cell-based; details: 30 μmol/L, ANO1 activated by 1 μmol/L intracellular Ca^2+
T1 sequence (Q5XXA6 with tags, fused parts or gaps isoform Q5XXA6-5 DEL539-564): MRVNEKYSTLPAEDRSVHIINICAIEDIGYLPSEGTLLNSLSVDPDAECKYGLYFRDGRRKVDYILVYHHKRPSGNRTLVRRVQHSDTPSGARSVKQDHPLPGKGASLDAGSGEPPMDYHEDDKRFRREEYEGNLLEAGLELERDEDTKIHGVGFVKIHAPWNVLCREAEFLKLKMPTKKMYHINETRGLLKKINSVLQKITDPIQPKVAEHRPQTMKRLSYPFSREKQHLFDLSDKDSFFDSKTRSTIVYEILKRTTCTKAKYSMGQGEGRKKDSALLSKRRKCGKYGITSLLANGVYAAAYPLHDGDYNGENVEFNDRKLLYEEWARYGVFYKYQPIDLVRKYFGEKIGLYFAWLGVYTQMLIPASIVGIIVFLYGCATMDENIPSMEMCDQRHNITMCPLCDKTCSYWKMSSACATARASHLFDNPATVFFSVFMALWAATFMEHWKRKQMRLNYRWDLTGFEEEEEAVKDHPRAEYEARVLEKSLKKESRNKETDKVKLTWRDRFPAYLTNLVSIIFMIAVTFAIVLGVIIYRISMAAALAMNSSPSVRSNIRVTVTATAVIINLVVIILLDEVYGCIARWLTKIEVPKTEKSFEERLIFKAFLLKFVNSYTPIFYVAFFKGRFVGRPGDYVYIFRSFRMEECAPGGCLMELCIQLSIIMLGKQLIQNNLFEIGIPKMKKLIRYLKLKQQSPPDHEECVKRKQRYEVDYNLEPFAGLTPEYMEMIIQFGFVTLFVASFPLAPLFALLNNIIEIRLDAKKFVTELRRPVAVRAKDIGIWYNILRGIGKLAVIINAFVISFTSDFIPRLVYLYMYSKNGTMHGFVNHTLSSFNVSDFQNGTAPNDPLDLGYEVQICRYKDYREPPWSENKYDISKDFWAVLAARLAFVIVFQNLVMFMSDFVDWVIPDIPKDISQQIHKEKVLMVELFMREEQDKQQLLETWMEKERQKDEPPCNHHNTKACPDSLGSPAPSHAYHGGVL

[5] = Stability under different pH conditions; type: physicochemical; details: 37 °C, 100 μmol/L, mean ± SD, n = 3
Procedure, shortened: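 Test compound diluted to 100 μmol/L in phosphate buffers at pH 1.0, 4.0, 6.8, 7.4 and 9.0 and held in a 37 °C water bath. HPLC−UV peak area measured at 0, 2 and 5 h; residual expressed relative to the 0 h peak area.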

[6] = system: CHO cells; test: SRB proliferative cytotoxicity in CHO cells; type: cell-based, Chinese Hamster; details: 1 and 3 μmol/L, 72 h
Procedure, shortened: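 CHO cells in DMEM with 10% FBS, seeded overnight, then exposed to test compound or DMSO vehicle for 72 h. Cells fixed with 10% TCA for 1 h at 4 °C and stained with 0.4% SRB in 1% acetic acid for 15 min in the dark. Washed with acetic acid, dye dissolved in 10 mmol/L Tris-base, absorbance read at 540 nm. n = 3, mean ± SEM, t-test vs DMSO control.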

[7] = system: SD rats; test: Chronic constriction injury model; type: in vivo; details: 40 mg/kg i.g., rat CCI, Electronic Von Frey, vehicle 11.5
[8] = system: SD rats; test: Formalin test on rat; type: in vivo
Procedure, shortened: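 30 min later, 50 μL 5% formalin injected into the left paw; controls received saline. Foot lifts counted over phase 1 (0–10 min) and phase 2 (10–60 min). Mean ± SD; ANOVA vs vehicle.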

[9] = system: C57BL/6 male mice; test: Acute toxicity in mice, i.g.; type: in vivo
Procedure, shortened: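 Male C57BL/6 mice, 6–8 weeks, 18–22 g, 7 per group, received a single intragastric dose of 1000 mg/kg. Vehicle was 5% DMSO + 10% […] + 85% saline (v/v), adjusted to pH 8.0 with NaOH. Survival was monitored daily for 3 days.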

[10] = target: T2, ANO2 (Homo sapiens, UniProt Q9NQ90); test: ANO2 whole-cell patch clamp in HEK293 cells transiently expressing ANO2; type: cell-based; details: 30 μmol/L
T2 sequence (Q9NQ90 1-998): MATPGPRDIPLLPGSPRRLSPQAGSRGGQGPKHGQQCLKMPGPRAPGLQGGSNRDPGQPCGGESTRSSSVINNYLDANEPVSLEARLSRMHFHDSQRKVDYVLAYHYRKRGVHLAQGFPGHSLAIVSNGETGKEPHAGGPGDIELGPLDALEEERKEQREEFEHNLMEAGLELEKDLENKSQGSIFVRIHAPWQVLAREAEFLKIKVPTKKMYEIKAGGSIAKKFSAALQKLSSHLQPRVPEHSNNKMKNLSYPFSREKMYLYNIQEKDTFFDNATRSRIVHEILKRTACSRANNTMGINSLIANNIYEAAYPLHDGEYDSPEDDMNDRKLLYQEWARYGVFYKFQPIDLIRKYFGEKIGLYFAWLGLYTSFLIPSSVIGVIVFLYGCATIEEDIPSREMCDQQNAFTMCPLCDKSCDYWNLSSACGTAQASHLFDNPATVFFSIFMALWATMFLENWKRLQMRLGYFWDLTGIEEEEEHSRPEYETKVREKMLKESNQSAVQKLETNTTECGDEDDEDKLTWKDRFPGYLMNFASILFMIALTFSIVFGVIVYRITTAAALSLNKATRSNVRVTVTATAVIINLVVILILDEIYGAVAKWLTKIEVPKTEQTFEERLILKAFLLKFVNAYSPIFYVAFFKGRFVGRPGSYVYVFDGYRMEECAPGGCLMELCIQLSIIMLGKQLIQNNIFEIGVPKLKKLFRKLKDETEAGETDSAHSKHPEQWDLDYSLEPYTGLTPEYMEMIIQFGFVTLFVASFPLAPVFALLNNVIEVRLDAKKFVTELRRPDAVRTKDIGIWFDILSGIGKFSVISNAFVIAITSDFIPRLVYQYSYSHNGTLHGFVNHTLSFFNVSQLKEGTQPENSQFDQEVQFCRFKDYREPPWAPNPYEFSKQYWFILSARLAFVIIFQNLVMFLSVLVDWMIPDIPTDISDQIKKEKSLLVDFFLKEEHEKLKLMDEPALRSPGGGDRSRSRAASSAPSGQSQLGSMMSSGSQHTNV
Procedure, shortened: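 HEK293 cells transiently transfected with the ANO2 gene; whole-cell patch clamp at room temperature, pipette solution at pCa2+ 6.0. Cells held at −40 mV, stepped from […] in +20 mV increments for 500 ms, then repolarized to −80 mV for 250 ms, every 15 s. Currents recorded before and after 30 μmol/L test compound; an ANO1-selective inhibitor and a pan-inhibitor served as controls.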

[11] = target: T1, ANO1; test: YFP fluorescence quenching assay in ANO1-overexpressing FRT cell line; type: cell-based

For `O=C(O)c1c(-c2ccc(Cl)cc2)csc1NC(=O)c1cccc2ccccc12` [Compound 42, 2-(1-Naphthamido)-4-(4-chlorophenyl) thiophene-3-carboxylic acid], the “F prediction (%)” value [1] was over 70%, the Papp at 120 min [2] was 13.8 ×10⁻⁶ cm/s and the “maximum relative fluorescence units (RFU) vs initial value (Ca^2+ influx)” value [3] was 1.9 folds. The CaCC current [4] was “significantly suppressed the CaCC current”, the “5 h residual compound under different pH (%) pH 1.0” value ([5]; pH 1.0, 5 h) was 99.0 ± 4.6% and the “5 h residual compound under different pH (%) pH 4.0” value ([5]; pH 4.0, 5 h) was 99.4 ± 4.4%. For the same compound, the “5 h residual compound under different pH (%) pH 6.8” value ([5]; pH 6.8, 5 h) was 99.2 ± 4.9%, the “5 h residual compound under different pH (%) pH 7.4” value ([5]; pH 7.4, 5 h) was 99.4 ± 3.5% and the “5 h residual compound under different pH (%) pH 9.0” value ([5]; pH 9.0, 5 h) was 99.5 ± 0.9%. The “effect on CHO cell proliferation” value [6] was “weak effect”, the “PTI, pain threshold rate change (%) of 1 h compared to 0 h” value [7] was 45.2% and the “analgesic effect in phase 2 compared with vehicle” value ([8]; 80 mg/kg i.g., phase 2) was “significant analgesic effect”. For the same compound, the “number of foot lifts, phase 2” value ([8]; 80 mg/kg i.g., phase 2, vehicle 121 foot lifts) was 70 foot lifts, the “effect on number of foot lifts, phase 1” value ([8]; i.g., compared with the vehicle group, phase 1) was “not phase 1” and the “survival and acute toxic response” value ([9]; 1000 mg/kg i.g., 72 h, C57BL/6 male mice) was “All mice survived and no intense acute toxic response”. The safe dose ([9]; i.g. administration, mice) was at most 1000 mg/kg, the “effect on ANO2 induced CaCC current” value ([10]; HEK293 cells expressing ANO2) was “little effect” and the ANO1/ANO2 selectivity ([10]; compared with Ani9 and CaCCinh-A01) was “slightly weaker than that of Ani9 but much higher than that of CaCCinh-A01”. For the same compound, the IC50 [11] was 790 nM.
